These results are taken from ChEMBL document CHEMBL4371031, “In Vitro Antiviral Activity of New Oxazoline Derivatives as Potent Poliovirus Inhibitors” (J Med Chem, 2019).

Common to all, as to type: functional, organism-based
Conditions in all cases: Enterovirus C

For one assay, the system named is Poliovirus 1. The experiment in a line: Antiviral activity against Poliovirus Sabin 1 infected in human HeLa cells assessed as reduction in virus-induced cytopathic effect after 72 hrs by crystal violet staining-based assay. The method, boiled down:
(§1)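 HeLa cells grown in MEM-10% FBS, seeded at 2x10^5 cells/mL in MEM-2% FBS and preincubated 24 h at 37°C, 5% CO2. Compound and virus were cross-titrated […] compound in 0.5 log10 steps (7-point curves), with duplicate wells and three replicate tests per virus. After 72 h at 37°C, cells were crystal violet stained and read at 590 nm. EC50 came from a four-parameter fit; if all virus dilutions gave >80% monolayer destruction, the value was […].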
(In general: Protection from cytopathic effect is a common read-out in antiviral testing.)

In a further assay the test system is Poliovirus 2. The assay can be described thus: Antiviral activity against Poliovirus Sabin 2 infected in human HeLa cells assessed as reduction in virus-induced cytopathic effect after 72 hrs by crystal violet staining-based assay. In short, it runs like this:
as §1

Another assay deals with Poliovirus 3. The experiment in a line: Antiviral activity against Poliovirus Sabin 3 infected in human HeLa cells assessed as reduction in virus-induced cytopathic effect after 72 hrs by crystal violet staining-based assay. In short, it runs like this: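 HeLa cells grown in MEM-10% FBS, seeded at 2x10^5 cells/mL in MEM-2% FBS and held 24 h at 37°C, 5% CO2. Compound and virus were cross-titrated together on the cells starting at 10 µM compound, in 0.5 log10 steps, duplicate wells, three replicate tests per virus. Incubated 72 h at 37°C, stained with crystal violet, A590 read. EC50 from four-parameter fit.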

Turning to `Cc1ccc(C(=O)CCCCOc2ccc(C3=N[C@H](C)CO3)cc2)s1`, the EC50 (in general, the concentration at which the effect is half-maximal) with Poliovirus 1 is over 100000 nM; in the assay with Poliovirus 2, 417 nM; with Poliovirus 3, 1320 nM.

With `Cc1ccc(C(=O)CCCC[S+]([O-])c2ccc(C3=NCCO3)cc2)s1` (racemic), the concentration for a half-maximal effect (EC50) in the assay on Poliovirus 1, with Poliovirus 2 and in the assay with Poliovirus 3 was over 10000 nM each time.

On to `Cc1ccc(C(=O)CCCCCc2ccc(C3=NCCO3)cc2)s1`, for which the values for the EC50 in the assay with Poliovirus 1, with Poliovirus 2 and with Poliovirus 3 were over 10000 nM, 9270 nM and 9070 nM, respectively.

With `N#Cc1ccc(NC(=O)c2cc3n(n2)C(C(F)(F)F)CC(c2cccs2)N3)cc1` (stereo unspecified), the EC50 was found to be 10 nM in the assay on Poliovirus 1, 26 nM in the assay with Poliovirus 2 and 218 nM with Poliovirus 3.

On to `COc1ccc(OCc2ccc(COc3c(Cl)cccc3Cl)cc2)c(Cl)c1`, for which the EC50 in the assay with Poliovirus 1 was found to be 17 nM; with Poliovirus 2, 16 nM; in the assay with Poliovirus 3 it was 20 nM.

`Cc1ccc(C(=O)CCCCSc2ccc(C3=N[C@H](C)CO3)cc2)s1`: the EC50 with Poliovirus 1 amounted to 169 nM; with Poliovirus 2, 302 nM; in the assay with Poliovirus 3 it was 530 nM.

For the molecule `CCOC(=O)c1ccc(OCCC2CCN(c3ccc(C)nn3)CC2)cc1` [PIRODAVIR], the EC50 came out at 4.5 nM in the assay on Poliovirus 1, 5 nM in the assay with Poliovirus 2 and 8 nM in the assay with Poliovirus 3.

For the molecule `Cc1ccc(C(=O)c2cccc(COc3ccc(C4=NCCO4)cc3)c2)s1`, the EC50 in the assay with Poliovirus 1, in the assay with Poliovirus 2 and in the assay with Poliovirus 3 was over 10000 nM each time.

As to `Cc1ccc(C(=O)c2cccc(CSc3ccc(C4=NCCO4)cc3)c2)s1`, the EC50 in the assay on Poliovirus 1, with Poliovirus 2 and in the assay with Poliovirus 3 was over 10000 nM throughout.

In the case of `C#CC[C@@H](C(=O)N[C@H](/C=C/C(=O)OCC)C[C@@H]1CCNC1=O)n1cccc(NC(=O)c2cc(C)on2)c1=O` [IMOCITRELVIR], the EC50 with Poliovirus 1 was found to be 173 nM; in the assay on Poliovirus 2 it was 305 nM; in the assay with Poliovirus 3, 137 nM.

Take `Cc1ccc(C(=O)CCCC#Cc2ccc(C3=NCCO3)cc2)s1`: the EC50 in the assay with Poliovirus 1 was over 10000 nM; in the assay on Poliovirus 2 it was 9090 nM; in the assay with Poliovirus 3 it was 9160 nM.

Turning to `Cc1ccc(C(=O)CCCCS(=O)(=O)c2ccc(C3=NCCO3)cc2)s1`, the EC50 in the assay with Poliovirus 1, in the assay with Poliovirus 2 and with Poliovirus 3 was over 10000 nM in each case.
